Experimental data from ChEMBL document CHEMBL3526002, “Tissue distribution and identification of radioactivity components at elimination phase after oral administration of [¹⁴C]CS-1036, an α-amylase inhibitor, to rats” (Drug Metab Dispos, 2013).

Assays:
Design in all cases: dose 5 mg/kg, dosed compound name [14C]CS-1036, route oral
Conditions in all cases: in vivo
Stomach = assay: Drug uptake in albino F344/DuCrlCrlj rat stomach assessed as ng equivalent of CS-1036 at 5 mg/kg, po after 24 hrs by liquid scintillation counting; assay type: ADME, organism-based
Plasma [1] = assay: Drug uptake in albino F344/DuCrlCrlj rat plasma assessed as ng equivalent of CS-1036 at 5 mg/kg, po after 72 hrs by liquid scintillation counting; assay type: ADME, organism-based
Liver [2] = assay: Drug uptake in albino F344/DuCrlCrlj rat liver at 5 mg/kg, po after 4 hrs by liquid scintillation counting; assay type: ADME, organism-based
Spleen [3] = assay: Drug uptake in albino F344/DuCrlCrlj rat spleen at 5 mg/kg, po after 4 hrs by liquid scintillation counting; assay type: ADME, organism-based
Aorta [4] = assay: Drug uptake in albino F344/DuCrlCrlj rat aorta at 5 mg/kg, po after 4 hrs by liquid scintillation counting; assay type: ADME, organism-based
Harderian gland [5] = assay: Drug uptake in albino F344/DuCrlCrlj rat harderian gland at 5 mg/kg, po after 8 hrs by liquid scintillation counting; assay type: ADME, organism-based
Zone of skin [6] = assay: Drug uptake in albino F344/DuCrlCrlj rat skin at 5 mg/kg, po after 8 hrs by liquid scintillation counting; assay type: ADME, organism-based
Plasma [7] = assay: Drug uptake in albino F344/DuCrlCrlj rat plasma at 5 mg/kg, po after 24 hrs by liquid scintillation counting; assay type: ADME, organism-based
Blood [8] = assay: Drug uptake in albino F344/DuCrlCrlj rat blood at 5 mg/kg, po after 24 hrs by liquid scintillation counting; assay type: ADME, organism-based
Summary of the method: (§1)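 Male F344/DuCrlCrlj rats (159–167 g; n = 3 per time point) received a single oral dose of [14C]CS-1036 at 5 mg/kg. Blood was taken from the abdominal aorta at 1, 4, 8, 24, 72, 168 and 336 h. Radioactivity was counted by LSC with external-standard efficiency correction. Results were converted to ng equivalent of CS-1036/ml using specific activity and sample volume, and reported as mean + S.D.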

Large intestine [9] = assay: Drug uptake in albino F344/DuCrlCrlj rat large intestine at 5 mg/kg, po after 336 hrs by liquid scintillation counting; assay type: ADME, organism-based
Lung [10] = assay: Drug uptake in albino F344/DuCrlCrlj rat lung assessed as ng equivalent of CS-1036 at 5 mg/kg, po after 1 hr by liquid scintillation counting; assay type: ADME, organism-based
[11] = Drug uptake in albino F344/DuCrlCrlj rat skeletal muscle assessed as ng equivalent of CS-1036 at 5 mg/kg, po after 336 hrs by liquid scintillation counting; assay type: ADME, organism-based, Muscle tissue
Zone of skin [12] = assay: Drug uptake in albino F344/DuCrlCrlj rat skin assessed as ng equivalent of CS-1036 at 5 mg/kg, po after 336 hrs by liquid scintillation counting; assay type: ADME, organism-based
[13] = Drug uptake in albino F344/DuCrlCrlj rat trachea at 5 mg/kg, po after 24 hrs by liquid scintillation counting; assay type: ADME, organism-based
[14] = Drug uptake in albino F344/DuCrlCrlj rat epididymis at 5 mg/kg, po after 24 hrs by liquid scintillation counting; assay type: ADME, organism-based
Small intestine = assay: Drug uptake in albino F344/DuCrlCrlj rat small intestine at 5 mg/kg, po after 24 hrs by liquid scintillation counting; assay type: ADME, organism-based
Large intestine [15] = assay: Drug uptake in albino F344/DuCrlCrlj rat large intestine at 5 mg/kg, po after 24 hrs by liquid scintillation counting; assay type: ADME, organism-based
Heart [16] = assay: Drug uptake in albino F344/DuCrlCrlj rat heart assessed as ng equivalent of CS-1036 at 5 mg/kg, po after 168 hrs by liquid scintillation counting; assay type: ADME, organism-based
Cerebrum = assay: Drug uptake in albino F344/DuCrlCrlj rat cerebrum at 5 mg/kg, po after 72 hrs by liquid scintillation counting; assay type: ADME, organism-based
Summary of the method: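 Single oral [14C]CS-1036 at 5 mg/kg was given to male rats (159–167 g; n = 3). Cerebrum was collected after aortic bleeding at 1, 4, 8, 24, 72, 168 or 336 h, weighed, and homogenized in 2 volumes of saline. A 0.5 ml aliquot was solubilized in Soluene-350 and counted by LSC with external-standard correction. Results are in ng equivalent/g tissue from specific activity and sample weight.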

[17] = Drug uptake in albino F344/DuCrlCrlj rat eyeball at 5 mg/kg, po after 72 hrs by liquid scintillation counting; assay type: ADME, organism-based
Kidney = assay: Drug uptake in albino F344/DuCrlCrlj rat kidney at 5 mg/kg, po after 72 hrs by liquid scintillation counting; assay type: ADME, organism-based
Blood [18] = assay: Drug uptake in albino F344/DuCrlCrlj rat blood assessed as ng equivalent of CS-1036 at 5 mg/kg, po after 8 hrs by liquid scintillation counting; assay type: ADME, organism-based; summary of the method: as §1
[19] = Drug uptake in albino F344/DuCrlCrlj rat epididymis assessed as ng equivalent of CS-1036 at 5 mg/kg, po after 168 hrs by liquid scintillation counting; assay type: ADME, organism-based
[20] = Drug uptake in albino F344/DuCrlCrlj rat urinary bladder assessed as ng equivalent of CS-1036 at 5 mg/kg, po after 168 hrs by liquid scintillation counting; assay type: ADME, organism-based
Harderian gland [21] = assay: Drug uptake in albino F344/DuCrlCrlj rat harderian gland at 5 mg/kg, po after 1 hr by liquid scintillation counting; assay type: ADME, organism-based
Spleen [22] = assay: Drug uptake in albino F344/DuCrlCrlj rat spleen at 5 mg/kg, po after 1 hr by liquid scintillation counting; assay type: ADME, organism-based
[23] = Drug uptake in albino F344/DuCrlCrlj rat fat at 5 mg/kg, po after 168 hrs by liquid scintillation counting; assay type: ADME, organism-based, Adipose tissue
Summary of the method: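 Male F344/DuCrlCrlj rats (bought at 7 weeks, acclimatized 5–6 days; 159–167 g; n = 3 per time point) received a single oral dose of [14C]CS-1036 at 5 mg/kg. White adipose tissue was collected after abdominal aortic bleeding at 1, 4, 8, 24, 72, 168 or 336 h. Samples were counted by LSC with external-standard efficiency correction. Results were converted to ng equivalents per g from specific activity and sample weight.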

[24] = Drug uptake in albino F344/DuCrlCrlj rat mandibular gland at 5 mg/kg, po after 336 hrs by liquid scintillation counting; assay type: ADME, organism-based
Heart [25] = assay: Drug uptake in albino F344/DuCrlCrlj rat heart at 5 mg/kg, po after 336 hrs by liquid scintillation counting; assay type: ADME, organism-based
Lung [26] = assay: Drug uptake in albino F344/DuCrlCrlj rat lung at 5 mg/kg, po after 336 hrs by liquid scintillation counting; assay type: ADME, organism-based
Liver [27] = assay: Drug uptake in albino F344/DuCrlCrlj rat liver at 5 mg/kg, po after 336 hrs by liquid scintillation counting; assay type: ADME, organism-based
Adrenal gland = assay: Drug uptake in albino F344/DuCrlCrlj rat adrenal gland at 5 mg/kg, po after 336 hrs by liquid scintillation counting; assay type: ADME, organism-based
[28] = Drug uptake in albino F344/DuCrlCrlj rat skeletal muscle at 5 mg/kg, po after 336 hrs by liquid scintillation counting; assay type: ADME, organism-based, Muscle tissue
Aorta [29] = assay: Drug uptake in albino F344/DuCrlCrlj rat aorta at 5 mg/kg, po after 336 hrs by liquid scintillation counting; assay type: ADME, organism-based
Thymus = assay: Drug uptake in albino F344/DuCrlCrlj rat thymus assessed as ng equivalent of CS-1036 at 5 mg/kg, po after 24 hrs by liquid scintillation counting; assay type: ADME, organism-based

Radiolabel recovery (Stomach): 16 ngequiv/g
Radiolabel recovery (Plasma [1]): 8 ngequiv/ml
Radiolabel recovery (Liver [2]): 276 ngequiv/g
Radiolabel recovery (Spleen [3]): 35.1 ngequiv/g
Radiolabel recovery (Aorta [4]): 23.9 ngequiv/g
Radiolabel recovery (Harderian gland [5]): 55.9 ngequiv/g
Radiolabel recovery (Zone of skin [6]): 60.3 ngequiv/g
Radiolabel recovery (Plasma [7]): 46.3 ngequiv/ml
Radiolabel recovery (Blood [8]): 35.7 ngequiv/ml
Radiolabel recovery (Large intestine [9]): 9.86 ngequiv/g
Radiolabel recovery (Lung [10]): 3 ngequiv/g
Radiolabel recovery [11]: 3.46 ngequiv/g
Radiolabel recovery (Zone of skin [12]): 16.4 ngequiv/g
Radiolabel recovery [13]: 43.2 ngequiv/g
Radiolabel recovery [14]: 40.8 ngequiv/g
Radiolabel recovery (Small intestine): 94.4 ngequiv/g
Radiolabel recovery (Large intestine [15]): 299 ngequiv/g
Radiolabel recovery (Heart [16]): 5.9 ngequiv/g
Radiolabel recovery (Cerebrum): 8.91 ngequiv/g
Radiolabel recovery [17]: 7.83 ngequiv/g
Radiolabel recovery (Kidney): 77.9 ngequiv/g
Radiolabel recovery (Blood [18]): 6.5 ngequiv/ml
Radiolabel recovery [19]: 8.2 ngequiv/g
Radiolabel recovery [20]: 6.6 ngequiv/g
Radiolabel recovery (Harderian gland [21]): 30.2 ngequiv/g
Radiolabel recovery (Spleen [22]): 65.6 ngequiv/g
Radiolabel recovery [23]: 130 ngequiv/g
Radiolabel recovery [24]: 8.58 ngequiv/g
Radiolabel recovery (Heart [25]): 7.28 ngequiv/g
Radiolabel recovery (Lung [26]): 8.43 ngequiv/g
Radiolabel recovery (Liver [27]): 7.76 ngequiv/g
Radiolabel recovery (Adrenal gland): 19.5 ngequiv/g
Radiolabel recovery [28]: 7.04 ngequiv/g
Radiolabel recovery (Aorta [29]): 11 ngequiv/g
Radiolabel recovery (Thymus): 5.8 ngequiv/g
SMILES: C[C@H]1O[C@@H](O[C@H]2[C@H](O)[C@@H](O)[C@@H](O[14C@H]3[14C@H](O)[14CH2]N[14C@@H]3[14CH2]O)O[C@@H]2CO)[C@H](O)[C@@H](O)[C@@H]1O
